Reference: ChEMBL document CHEMBL4138150, “Quinoline derivatives bearing pyrazole moiety: Synthesis and biological evaluation as possible antibacterial and antifungal agents” (2018)
In brackets after ≈: the same amount, converted by molar mass.

What was measured:
Proteus vulgaris [1] = assay: Antimicrobial activity against Proteus vulgaris RCMB 010085 assessed as diameter of zone inhibition at 5 mg/ml after 24 hrs by agar well diffusion assay; type: functional; settings: RCMB 010085, 24 h, read-out: DIZ
Method in brief: (§1)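 Agar well diffusion: 100 µL of 1 x10^8 CFU/mL bacteria was spread on nutrient agar. 10 mm wells received 100 µL of compound at 5 mg/mL in DMSO, or ampicillin or gentamycin standards at 1 mg/mL. DMSO served as negative control. Plates were incubated 24 h at 37 °C. Inhibition zone diameter (mm) was measured as the mean of triplicates.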

Shigella flexneri [2] = assay: Antimicrobial activity against Shigella flexneri RCMB 0100542 after overnight incubation by macro-tube dilution technique; type: functional
Method in brief: (§2)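 Macro-tube twofold dilution following NCCLS guidance, run in nutrient broth. The first tube held 10 mg compound in 2.0 mL DMSO and was serially halved 1:1 into 1.0 mL broth through tube 14; tube 15 was the control. The inoculum was suspended to turbidity in 5.0 mL broth, 0.2 mL was diluted into 40 mL, and 1.0 mL was added per tube. Tubes were incubated overnight at 37 °C. MIC was the lowest concentration with no growth.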

Staphylococcus aureus [3] = assay: Antimicrobial activity against Staphylococcus aureus RCMB 010027 after overnight incubation by macro-tube dilution technique; type: functional; method in brief: as §2
[4] = tested on: Staphylococcus epidermidis; assay: Antimicrobial activity against Staphylococcus epidermidis RCMB 010024 after overnight incubation by macro-tube dilution technique; type: functional; method in brief: as §2
Klebsiella pneumoniae [5] = assay: Antimicrobial activity against Klebsiella pneumoniae RCMB 010093 after overnight incubation by macro-tube dilution technique; type: functional; method in brief: as §2
Aspergillus fumigatus [6] = assay: Antimicrobial activity against Aspergillus fumigatus RCMB 02564 assessed as diameter of zone inhibition at 5 mg/ml after 72 hrs by agar well diffusion assay; type: functional; settings: RCMB 02564, 72 h, read-out: DIZ
Method in brief: (§3)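 Fungi (1 x10^6 CFU/mL, 100 µL) were spread on Sabouraud dextrose agar. 10 mm wells were loaded with 100 µL of test solution at 5 mg/mL in DMSO, or amphotericin B standard at 1 mg/mL. A DMSO negative control was included. Plates were incubated 72 h at 28 °C. Inhibition zone diameter (mm) was recorded as the average of triplicate runs.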

[7] = tested on: Staphylococcus epidermidis; assay: Antimicrobial activity against Staphylococcus epidermidis RCMB 010024 assessed as diameter of zone inhibition at 5 mg/ml after 24 hrs by agar well diffusion assay; type: functional; settings: RCMB 010024, 24 h, read-out: DIZ; method in brief: as §1
Candida albicans [8] = assay: Antimicrobial activity against Candida albicans RCMB 05035 after 72 hrs by macro-tube dilution technique; type: functional; settings: RCMB 05035, 72 h
Method in brief: (§4)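 Twofold macro-tube dilution following NCCLS guidance, run in malt extract broth. 10 mg compound in 2.0 mL DMSO in tube 1 was serially diluted 1:1 through tube 14 into 1.0 mL broth; tube 15 was the control. Culture was suspended to turbidity in 5.0 mL broth, 0.2 mL was diluted into 40 mL, and 1.0 mL was added per tube. Incubation was 72 h at 30 °C. MIC was the lowest concentration with no growth.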

Aspergillus fumigatus [9] = assay: Antimicrobial activity against Aspergillus fumigatus RCMB 02564 after 72 hrs by macro-tube dilution technique; type: functional; settings: RCMB 02564, 72 h; method in brief: as §4
Proteus vulgaris [10] = assay: Antimicrobial activity against Proteus vulgaris RCMB 010085 after overnight incubation by macro-tube dilution technique; type: functional; method in brief: as §2
Shigella flexneri [11] = assay: Antimicrobial activity against Shigella flexneri RCMB 0100542 assessed as diameter of zone inhibition at 5 mg/ml after 24 hrs by agar well diffusion assay; type: functional; settings: RCMB 0100542, 24 h, read-out: DIZ; method in brief: as §1
Aspergillus clavatus [12] = assay: Antimicrobial activity against Aspergillus clavatus RCMB 02593 after 72 hrs by macro-tube dilution technique; type: functional; settings: RCMB 02593, 72 h; method in brief: as §4
Klebsiella pneumoniae [13] = assay: Antimicrobial activity against Klebsiella pneumoniae RCMB 010093 assessed as diameter of zone inhibition at 5 mg/ml after 24 hrs by agar well diffusion assay; type: functional; settings: RCMB 010093, 24 h, read-out: DIZ; method in brief: as §1
Candida albicans [14] = assay: Antimicrobial activity against Candida albicans RCMB 05035 assessed as diameter of zone inhibition at 5 mg/ml after 72 hrs by agar well diffusion assay; type: functional; settings: RCMB 05035, 72 h, read-out: DIZ; method in brief: as §3
Bacillus subtilis [15] = assay: Antimicrobial activity against Bacillus subtilis RCMB 010063 after overnight incubation by macro-tube dilution technique; type: functional; method in brief: as §2
Bacillus subtilis [16] = assay: Antimicrobial activity against Bacillus subtilis RCMB 010063 assessed as diameter of zone inhibition at 5 mg/ml after 24 hrs by agar well diffusion assay; type: functional; settings: RCMB 010063, 24 h, read-out: DIZ; method in brief: as §1
Staphylococcus aureus [17] = assay: Antimicrobial activity against Staphylococcus aureus RCMB 010027 assessed as diameter of zone inhibition at 5 mg/ml after 24 hrs by agar well diffusion assay; type: functional; settings: RCMB 010027, 24 h, read-out: DIZ; method in brief: as §1
Aspergillus clavatus [18] = assay: Antimicrobial activity against Aspergillus clavatus RCMB 02593 assessed as diameter of zone inhibition at 5 mg/ml after 72 hrs by agar well diffusion assay; type: functional; settings: RCMB 02593, 72 h, read-out: DIZ; method in brief: as §3
[19] = tested on: Staphylococcus epidermidis; assay: Potency index, ratio of Amphotericin B IC50 to compound IC50 for Staphylococcus epidermidis RCMB 010024; type: functional
Candida albicans [20] = assay: Potency index, ratio of Amphotericin B IC50 to compound IC50 for Candida albicans RCMB 05035; type: functional
Proteus vulgaris [21] = assay: Potency index, ratio of Gentamycin IC50 to compound IC50 for Proteus vulgaris RCMB 010085; type: functional
Shigella flexneri [22] = assay: Potency index, ratio of Gentamycin IC50 to compound IC50 for Shigella flexneri RCMB 0100542; type: functional
Aspergillus clavatus [23] = assay: Potency index, ratio of Amphotericin B IC50 to compound IC50 for Aspergillus clavatus RCMB 02593; type: functional
Shigella flexneri [24] = assay: Antimicrobial activity against Shigella flexneri RCMB 0100542 assessed as diameter of zone inhibition at 1 mg/ml after 24 hrs by agar well diffusion assay; type: functional, organism-based
Method in brief: (§5)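 Agar well diffusion on nutrient agar spread with 100 µL of bacterial suspension at 1 x10^8 CFU/mL. Wells 10 mm wide were loaded with 100 µL of solution: test compounds at 5 mg/mL in DMSO, ampicillin or gentamycin standards at 1 mg/mL, DMSO negative control. Plates were incubated 24 h at 37 °C, and inhibition zone diameter (mm) was averaged over triplicates.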

Proteus vulgaris [25] = assay: Antimicrobial activity against Proteus vulgaris RCMB 010085 assessed as diameter of zone inhibition at 1 mg/ml after 24 hrs by agar well diffusion assay; type: functional, organism-based; method in brief: as §5
Klebsiella pneumoniae [26] = assay: Antimicrobial activity against Klebsiella pneumoniae RCMB 010093 assessed as diameter of zone inhibition at 1 mg/ml after 24 hrs by agar well diffusion assay; type: functional, organism-based; method in brief: as §5
Candida albicans [27] = assay: Antimicrobial activity against Candida albicans RCMB 05035 assessed as diameter of zone inhibition at 1 mg/ml after 72 hrs by agar well diffusion assay; type: functional; settings: RCMB 05035, 72 h, read-out: DIZ
Aspergillus fumigatus [28] = assay: Antimicrobial activity against Aspergillus fumigatus RCMB 02564 assessed as diameter of zone inhibition at 1 mg/ml after 72 hrs by agar well diffusion assay; type: functional; settings: RCMB 02564, 72 h, read-out: DIZ
Aspergillus clavatus [29] = assay: Antimicrobial activity against Aspergillus clavatus RCMB 02593 assessed as diameter of zone inhibition at 1 mg/ml after 72 hrs by agar well diffusion assay; type: functional; settings: RCMB 02593, 72 h, read-out: DIZ
[30] = tested on: Staphylococcus epidermidis; assay: Antimicrobial activity against Staphylococcus epidermidis RCMB 010024 assessed as diameter of zone inhibition at 1 mg/ml after 24 hrs by agar well diffusion assay; type: functional; settings: RCMB 010024, 24 h, read-out: DIZ
Bacillus subtilis [31] = assay: Antimicrobial activity against Bacillus subtilis RCMB 010063 assessed as diameter of zone inhibition at 1 mg/ml after 24 hrs by agar well diffusion assay; type: functional; settings: RCMB 010063, 24 h, read-out: DIZ
Staphylococcus aureus [32] = assay: Antimicrobial activity against Staphylococcus aureus RCMB 010027 assessed as diameter of zone inhibition at 1 mg/ml after 24 hrs by agar well diffusion assay; type: functional; settings: RCMB 010027, 24 h, read-out: DIZ

| Molecule | zone of inhibition at 5000 µg/mL (Proteus vulgaris [1]) [mm] | MIC (Shigella flexneri [2]) [µg/mL] | MIC (Staphylococcus aureus [3]) [µg/mL] | MIC [4] [µg/mL] | MIC (Klebsiella pneumoniae [5]) [µg/mL] | zone of inhibition at 5000 µg/mL (Aspergillus fumigatus [6]) [mm] | zone of inhibition at 5000 µg/mL [7] [mm] | MIC (Candida albicans [8]) [µg/mL] | MIC (Aspergillus fumigatus [9]) [µg/mL] | MIC (Proteus vulgaris [10]) [µg/mL] | zone of inhibition at 5000 µg/mL (Shigella flexneri [11]) [mm] | MIC (Aspergillus clavatus [12]) [µg/mL] | zone of inhibition at 5000 µg/mL (Klebsiella pneumoniae [13]) [mm] | zone of inhibition at 5000 µg/mL (Candida albicans [14]) [mm] | MIC (Bacillus subtilis [15]) [µg/mL] | zone of inhibition at 5000 µg/mL (Bacillus subtilis [16]) [mm] | zone of inhibition at 5000 µg/mL (Staphylococcus aureus [17]) [mm] | zone of inhibition at 5000 µg/mL (Aspergillus clavatus [18]) [mm] | further results |
| --- | --- | --- | --- | --- | --- | --- | --- | --- | --- | --- | --- | --- | --- | --- | --- | --- | --- | --- | --- |
| COc1ccc(C2CC(c3ccc(Oc4ccc5ccccc5n4)cc3)=NN2c2ccccc2)cc1 (centres undefined) | 24.5 | 0.48 (≈ 1.02 µM) | 0.24 (≈ 0.509 µM) | 0.24 (≈ 0.509 µM) | 3.9 (≈ 8.27 µM) | 23.5 | 26.2 | 0.48 (≈ 1.02 µM) | 1.95 (≈ 4.14 µM) | 9.9 (≈ 21 µM) | 23.3 | 3.9 (≈ 8.27 µM) | 26.1 | 23.5 | 0.06 (≈ 0.127 µM) | 28.7 | 29 | 22.9 | Ratio [19]: 2 |
| N#Cc1c(-c2ccc(Cl)cc2Cl)nn(-c2ccc3ccccc3n2)c1N | 20.6 | 0.12 (≈ 0.316 µM) | 0.49 (≈ 1.29 µM) | 0.49 (≈ 1.29 µM) | 0.49 (≈ 1.29 µM) | 20.9 | 22.3 | 0.12 (≈ 0.316 µM) | 0.98 (≈ 2.58 µM) | 0.98 (≈ 2.58 µM) | 23.2 | 0.49 (≈ 1.29 µM) | 21.6 | 24.8 | 0.12 (≈ 0.316 µM) | 25.8 | 21.6 | 22.3 | Ratio (Candida albicans [20]): 4; Ratio (Proteus vulgaris [21]): 2; Ratio (Shigella flexneri [22]): 4; Ratio (Aspergillus clavatus [23]): 4 |
| GENTAMICIN | – | 0.48 | – | – | 0.24 | – | – | – | – | 1.95 | – | – | – | – | – | – | – | – | inhibition zone (IZ) (Shigella flexneri [24]): 24.8 mm; inhibition zone (IZ) (Proteus vulgaris [25]): 23.4 mm; inhibition zone (IZ) (Klebsiella pneumoniae [26]): 26.3 mm |
| C[C@@H]1[C@H](O)[C@@H](C)/C=C/C=C/C=C/C=C/C=C/C=C/C=C/[C@H](O[C@@H]2O[C@H](C)[C@@H](O)[C@H](N)[C@@H]2O)C[C@@H]2O[C@](O)(C[C@@H](O)C[C@@H](O)[C@H](O)CC[C@@H](O)C[C@@H](O)CC(=O)O[C@H]1C)C[C@H](O)[C@H]2C(=O)O [AMPHOTERICIN B] | – | – | – | – | – | – | – | 0.48 (≈ 0.519 µM) | 0.97 (≈ 1.05 µM) | – | – | 1.95 (≈ 2.11 µM) | – | – | – | – | – | – | zone of inhibition at 1000 µg/mL (Candida albicans [27]): 26.4 mm; zone of inhibition at 1000 µg/mL (Aspergillus fumigatus [28]): 23.7 mm; zone of inhibition at 1000 µg/mL (Aspergillus clavatus [29]): 21.9 mm |
| CC1(C)S[C@@H]2[C@H](NC(=O)[C@H](N)c3ccccc3)C(=O)N2[C@H]1C(=O)O [AMPICILLIN] | – | – | 0.06 (≈ 0.172 µM) | 0.48 (≈ 1.37 µM) | – | – | – | – | – | – | – | – | – | – | 0.007 (≈ 0.02 µM) | – | – | – | zone of inhibition at 1000 µg/mL [30]: 25.4 mm; zone of inhibition at 1000 µg/mL (Bacillus subtilis [31]): 34.6 mm; zone of inhibition at 1000 µg/mL (Staphylococcus aureus [32]): 28.9 mm |
